Ecoli tolC – blocks growth of E. coli BW25113 tolC mutant. OD615. growth inhibition, % at 10 µM (by protocol). 65,000 compounds, 2.2% hits. AID 573;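 active means growth inhibition at or above a cutoff equal to the mean over every tested compound plus 3 SD, cut at about 60% in these data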;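 further: growth measured after 20 h incubation at 37 °C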
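Assay system: tolC-deleted E. coli BW25113. Medium: kanamycin-containing LB broth (50 µg/mL). Dosing: 10 µM final, single dose. Timing: bacterial growth with compound for 20 h at 37 °C. Detection: A615 absorbance measurement. Read-out basis: growth inhibition in percent.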
PostGolgi yeast – growth inhibition of a yeast mutant, post-Golgi transport screen. post-Golgi transport phenotypic cell assay. inhibition, % at 10 µM. 98,000 compounds, 0.9% hits;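 further: yeast cells grown in 1536-well plates; yeast grown about 18 h at 30C before absorbance read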
Cav32 inh – inhibitors of human Cav3.2 T-type calcium channel. AID 449739. B-score at 10 µM. O95180. 100,000 compounds, 4% hits. Cav3.2-expressing cells, Fluo-4 calcium fluorescence FDSS; hits give low values;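 active means single-dose well whose peak fluorescence ratio is a statistical outlier from its plate by either plate-standardised score or position-corrected B-score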
E coli WT exp – E. coli BW25113 growth inhibition, expanded screen; OD600 absorbance; growth inhibition, % at 100 µM; 98,000 compounds, 0.15% hits;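 active means growth inhibition above about 50% at one test dose, limit read from the data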;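 further: growth measured after 20 h incubation at 37 °C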
PostGolgi ctrl – inhibits growth of the yeast control strain; efflux-deficient yeast background strain, growth absorbance A615, 16 h; inhibition, % at 10 µM; 98,000 compounds, 5% hits; AID 738
Of the large screens only hits and unclear results are named; the others gave an inactive call. The list is not random: actives were taken first. Their share in the collection is about 8.4%. Unless noted, no stated cut-off is given here; in the data, active means inhibition above about 30%; inactive means the rest.

COc1ccccc1N1CCN(C(=O)c2ccncc2)CC1	none
Cc1cccc(NC(=O)CN2C(=O)COc3ccc(Cl)cc32)c1C	Cav32 inh -5.3
CCOC(=O)COc1ccc2c(c1)C(=O)CC(C)(c1cccnc1)O2 (stereo not drawn)	PostGolgi ctrl 42
NC(=O)c1cc(Cc2ccccc2)sc1NC(=O)c1ccco1	PostGolgi ctrl 45
CCCn1nnnc1SCC(=O)NCc1ccc2c(c1)OCO2	none
C(/C=C/C=C/Nc1ccccc1)=Nc1ccccc1	Cav32 inh -5 (no result: Ecoli tolC)
CC1CCc2nn(CC(=O)N3CCc4ccccc43)cc2C1 (stereo not drawn)	none (no result: Ecoli tolC)
Cc1ccc2nc(-c3ccccc3Cl)cc(C(=O)Nc3cc(C)on3)c2c1	none
c1ccc(-n2ncc3c(N4CCN(CCOc5cccc6ccccc56)CC4)ncnc32)cc1	PostGolgi ctrl 32 (no result: Ecoli tolC)
CCOC(=O)c1c(C)sc2c1N(C(=O)CN1CCOCC1)c1cc(Cl)ccc1S2	PostGolgi ctrl 54 (no result: Ecoli tolC, Cav32 inh)
c1ccc2c(c1)ccc1nnc(SCc3ccc4c(c3)OCO4)n12	none (no result: Ecoli tolC)
O=S(=O)(NC1CCCC1)c1ccc(S(=O)(=O)N(Cc2cccs2)CC2CCCO2)cc1 (stereo not drawn)	Ecoli tolC 64
Nc1ccccc1C(=O)N(Cc1ccccc1)Cc1ccccc1	Cav32 inh -5.8 (no result: Ecoli tolC, PostGolgi yeast, E coli WT exp, PostGolgi ctrl)
COC(=O)c1sccc1NC(=O)c1ccc(Cl)s1	Ecoli tolC 72.4
O=C(CN1CCN(Cc2ccc(Cl)cc2)C1=O)NCCN1CCCC1	none (no result: PostGolgi yeast, Cav32 inh, E coli WT exp, PostGolgi ctrl)
Cc1cccc(CSCCNC(=O)c2ccc(N(C)S(=O)(=O)c3ccccc3)cc2)c1	Cav32 inh -3.9 (no result: Ecoli tolC)
CCS(=O)(=O)N1CCC(C(=O)N2CCc3ccccc3C2)CC1	none (no result: Cav32 inh)
O=C(NCCc1ccc(Cl)cc1)C1CCC(CNc2c(N3CCCCC3)c(=O)c2=O)CC1 (stereo not drawn)	none (no result: Ecoli tolC, PostGolgi yeast, E coli WT exp, PostGolgi ctrl)
Cc1ccc(S(=O)(=O)N2CCC(C(=O)NCc3ccncc3)CC2)cc1	none (no result: Ecoli tolC)
CCCCn1c(-c2ccncc2)nc2c1c(=O)[nH]c(=O)n2CC(C)C	Cav32 inh 3.1 (no result: Ecoli tolC)
Cc1cc(Oc2ccccc2)nc(SCC(=O)Nc2ccc(Cl)cc2Cl)n1	Cav32 inh -5.82 (no result: Ecoli tolC)
Cc1ccc(C(C(=O)NC2CCCCC2)N2CCOCC2)cc1 (stereo not drawn)	none
O=C(c1cc(Cl)ccc1Cl)N1CCOCC1	none
COC(=O)c1cccc(NC(=O)c2nn(C)c(=O)c3ccccc23)c1	none
Cc1ccc(OCc2nnc(SCc3ccc(C#N)cc3)n2-c2ccc(C)cc2)cc1	PostGolgi ctrl 39 (no result: Ecoli tolC)
Cc1ccc(-c2nc(CSCC(=O)N3CCN(c4ccccn4)CC3)c(C)o2)cc1	Cav32 inh -5
CCOc1cc(C(=O)N(C)c2ccccc2)cc(OCC)c1OCC	none
COc1ccc(S(=O)(=O)N(Cc2cccs2)C2CCCC2)cc1	Ecoli tolC 65.8, PostGolgi ctrl 30.6 (no result: Cav32 inh)
c1csc(Cn2c(-c3cccs3)nc3ccccc32)c1	none
COc1ccccc1-c1cc(C(F)(F)F)n2ncc(S(=O)(=O)c3ccccc3)c2n1	PostGolgi ctrl 46 (no result: Ecoli tolC)
CCn1c(CNC(=O)c2cccs2)nnc1SCC(=O)NCCc1ccccc1	PostGolgi ctrl 31
Cc1nc(-c2ccc(Cl)cc2)sc1C1(C)CC(c2cccc([N+](=O)[O-])c2)=NO1 (stereo not drawn)	none (no result: Ecoli tolC, PostGolgi yeast, E coli WT exp, PostGolgi ctrl)
O=C(c1sc2ccccc2c1Cl)N(Cc1cccs1)C1CCS(=O)(=O)C1 (stereo not drawn)	Cav32 inh -7.8
CCCC(=O)Nc1ccc2c(c1)nc(CN1CCN(C(C)=O)CC1)n2C	PostGolgi ctrl 31 (no result: Ecoli tolC)
O=C(Oc1ccc(/C=N/O)cc1)c1ccccc1	PostGolgi ctrl 31
COCCCNc1ncnc2nc[nH]c12	none (no result: Cav32 inh)
COc1ccccc1-c1nnc(SCC(=O)Nc2nc(-c3ccccc3)cs2)n1C	Cav32 inh -6.6
COC(=O)c1ccc(CS(=O)(=O)c2ccccc2C)o1	none
COC(=O)C1=C(C)NC(=O)/C1=C\c1cc(C)n(-c2c(C)cccc2C)c1C	none (no result: Ecoli tolC)
O=C(C[n+]1cc2ccccc2c2ccccc21)c1ccccc1	PostGolgi ctrl 33 (no result: Ecoli tolC)
CCOc1ccc(S(=O)(=O)Nc2ccccc2C(=O)NCc2ccco2)cc1	none
N#CCCN1CCN(CCC#N)CC1	none
Cc1ccc(NC2=C(N3CCOCC3)C(=O)c3ccccc3C2=O)cc1	none (no result: Ecoli tolC)
Oc1c(C=Nc2cccnc2)sc2ccccc12	PostGolgi ctrl 31
Cc1cccc(C)c1-n1c(C)cc(/C=C2\NC(=O)NC2=O)c1C	Cav32 inh -6.8 (no result: Ecoli tolC, PostGolgi yeast, E coli WT exp, PostGolgi ctrl)
CCOC(=O)N1CCN(C(=O)CSc2nnc(COc3ccc(Cl)cc3)o2)CC1	Cav32 inh -3.2
CCOc1ccccc1C1CC(=O)NC(SCC(=O)Nc2nccs2)=C1C#N (stereo not drawn)	none (no result: Ecoli tolC)
COc1ccc(-n2nnnc2Sc2ccc(S(=O)(=O)N3CCOCC3)cn2)cc1	none (no result: PostGolgi yeast, E coli WT exp, PostGolgi ctrl)
CCOC(=O)c1c(C)[nH]c(C)c1C(=O)Cn1nnc(-c2ccccc2C)n1	Ecoli tolC 63, Cav32 inh -10
Cn1nc(-c2ccc(Cl)cc2)nc2c(=O)n(C)c(=O)nc1-2	PostGolgi yeast 105.6, PostGolgi ctrl 107.4 (no result: Ecoli tolC)
CCN(CC)CC(O)Cn1c2ccccc2c2ccccc21 (stereo not drawn)	none
CC(C)(C)c1ccc(OCC(=O)NC2CCS(=O)(=O)C2)cc1 (stereo not drawn)	none
O=C(COC(=O)CC12CC3CC(CC(C3)C1)C2)Nc1ncc(Cl)cc1Cl	Cav32 inh -5.9, PostGolgi ctrl 37 (no result: Ecoli tolC)
O=C(C1CCCN(S(=O)(=O)Cc2ccccc2)C1)N1CCC(Cc2ccccc2)CC1 (stereo not drawn)	Cav32 inh -5.5, PostGolgi ctrl 34 (no result: Ecoli tolC)
CSc1ccccc1C(=O)Nc1cccc(C)c1	none (no result: Ecoli tolC)
O=P(OC1CCCCC1)(OC1CCCCC1)C(O)c1c(Cl)cccc1Cl (stereo not drawn)	PostGolgi ctrl 36 (no result: Ecoli tolC)
O=C(c1ccco1)N1CCN(c2ncnc3c(-c4ccccc4)nsc23)CC1	none
O=c1c2c(nc3n1CCCCC3)-c1ccccc1CC21CCCCC1	none (no result: Ecoli tolC, PostGolgi yeast, E coli WT exp, PostGolgi ctrl)
Cc1ccc(Cn2ccc(=O)c(OCc3c(Cl)cccc3Cl)c2C)cc1	PostGolgi ctrl 48 (no result: Ecoli tolC)
C=CCc1c(C)nc(SC)nc1Nc1ccc(C(=O)O)cc1	none
CCCCSc1nnc(NC(=O)CCc2ccccc2)s1	none (no result: Ecoli tolC)
O=C(c1ccco1)N1CCN(C(=O)N2c3ccccc3Sc3ccccc32)CC1	PostGolgi ctrl 43.8
Cc1ccc(-c2nnc(SCC(=O)N3CCOCC3)nc2-c2ccc(C)cc2)cc1	none (no result: Ecoli tolC)
O=C(Nc1nc(-c2ccc(Cl)s2)cs1)c1ccccc1	none (no result: Ecoli tolC)
CCN1CCN(S(=O)(=O)c2cccs2)CC1	none (no result: Ecoli tolC)
CCOC(=O)c1c(C)n(C)c2ccc(OC)c(NC(=O)CN3CCCCC3)c12	none (no result: Cav32 inh)
CCn1c(=O)cc(SCC(=O)N2CCN(c3ccccc3OC)CC2)c2ccccc21	none
COc1ccc([N+](=O)[O-])cc1NC(=O)CC(C)c1ccccc1 (stereo not drawn)	none (no result: Ecoli tolC)
c1ccc(C(c2nnnn2C2CCCC2)N2CCN(c3nc4ccccc4s3)CC2)cc1 (stereo not drawn)	Cav32 inh -8.2 (no result: Ecoli tolC, PostGolgi yeast, E coli WT exp, PostGolgi ctrl)

From PubChem
